# Source: PubChem BioAssay
# Active and inactive are the calls of the source.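 How the source made its calls, unless noted: active means inhibition at or above 50% relative to wild type and mutant plate controls; inactive means inhibition below 50%.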
# Legend:
# [1] = inhibitors of TNFa-induced NFkB p65 translocation, primary screen, imaging, HUVEC, MLSMR starter and 10KST1 sets (AID 438;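 active means inhibition above 20% together with a positive visual image hit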;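 further: compound added about 3h40 before a 20 min TNFalpha stimulation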;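 on inhibition: signal is the nuclear over cytoplasmic p65 intensity ratio per well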); conditions: HUVEC TNFa-induced p65 nuclear translocation; cell count: measured here: nuclei count (cytotoxicity indicator), at 2.08 µM; inhibition: at 2 µM, stronger effect = higher value, 0% TNFa-plus-vehicle, 100% no-TNFa wells
# [2] = endothelial E-selectin expression blockers – imaging, HUVEC, immunofluorescence, MLSMR starter and 10KST1 sets, primary screen (AID 487;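 active means visually confirmed hit in the image check and inhibition above 20%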;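 on inhibition: signal is fraction of cell area covered by stained E-selectin grains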;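 on nuclei count: 100% = median nuclei count of all wells on the same plate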); conditions: HUVEC TNFalpha-induced E-selectin immunofluorescence imaging, at 2 µM; inhibition: stronger effect = higher value; nuclei count: measured here: cell number, toxicity
# [3] = Primary imaging screen for DUSP6 inhibitors that restore phospho-Erk in transfected HeLa cells, chemical complementation (AID 609;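 active means compounds giving at least 50% inhibition in the cell-based MKP-3 phosphatase rescue imaging test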;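 on inhibition: phospho-Erk level distribution per well compared with pooled transfected vehicle control wells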); conditions: HeLa MKP-3 transfected, phospho-Erk imaging KS statistic, at 10 µM, cells stimulated with TPA for 15 min
# [4] = biological target: Dual specificity protein phosphatase 6 (Homo sapiens) (UniProt Q16828); assay: as above; conditions: HeLa MKP-3 transfected, phospho-Erk imaging KS statistic; at 10 µM; stronger effect = higher value; cells stimulated with TPA for 15 min
# Dual specificity protein phosphatase 6 (Homo sapiens), sequence (Q16828 whole entry, looked up): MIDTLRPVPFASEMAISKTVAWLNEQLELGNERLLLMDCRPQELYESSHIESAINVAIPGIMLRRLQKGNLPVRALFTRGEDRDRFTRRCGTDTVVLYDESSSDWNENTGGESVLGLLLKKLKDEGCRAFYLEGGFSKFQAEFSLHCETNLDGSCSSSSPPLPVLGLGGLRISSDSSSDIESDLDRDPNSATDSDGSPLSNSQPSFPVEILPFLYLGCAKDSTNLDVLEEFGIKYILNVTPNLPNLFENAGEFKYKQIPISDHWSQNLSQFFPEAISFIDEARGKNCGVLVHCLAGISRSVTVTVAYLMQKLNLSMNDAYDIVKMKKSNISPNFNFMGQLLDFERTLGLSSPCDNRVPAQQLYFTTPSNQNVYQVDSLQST
# [5] = biological target: Voltage-gated potassium channel subunit beta-2 (Rattus norvegicus) (UniProt P62483); assay: inhibitors of rat Kvbeta2 reductase activity – biochemical, NADPH fluorescence, primary screen (AID 622;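 active means fluorescence slope higher than the sample average by over 3 SD, cut at about -0.22 in these data, passing the limit was not always enough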;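 further: slope of raw intensity against log time taken from 70 to 1610 s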); conditions: recombinant KvBeta, 4-cyanobenzaldehyde reduction, at 10 µM, stronger effect = higher value
# Voltage-gated potassium channel subunit beta-2 (Rattus norvegicus), sequence (P62483 whole entry, looked up): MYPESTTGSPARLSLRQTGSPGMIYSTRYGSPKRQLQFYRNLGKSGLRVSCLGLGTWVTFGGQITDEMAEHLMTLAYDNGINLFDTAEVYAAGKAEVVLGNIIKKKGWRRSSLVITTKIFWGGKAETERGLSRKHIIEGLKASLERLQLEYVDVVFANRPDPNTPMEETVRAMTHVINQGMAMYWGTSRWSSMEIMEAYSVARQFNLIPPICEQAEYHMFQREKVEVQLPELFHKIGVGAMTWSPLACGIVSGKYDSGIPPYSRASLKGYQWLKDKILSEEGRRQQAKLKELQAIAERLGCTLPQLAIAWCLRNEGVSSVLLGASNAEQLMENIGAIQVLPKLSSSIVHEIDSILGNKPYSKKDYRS
# [6] = biological target: Voltage-gated potassium channel subunit beta-2 (Rattus norvegicus) (UniProt P62483); assay: enhancers of rat Kvbeta2 NADPH turnover – biochemical, NADPH fluorescence, primary screen (AID 623;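 active means NADPH fluorescence slope more negative than the mean of all samples by about 3 SD, 99.7% confidence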;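 further: fluorescence intensity change per second fitted from 20 to 320 s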); conditions: Recombinant KvBeta, NADPH fluorescence decrease slope, 10 min; at 10 µM; stronger effect = lower value
# [7] = biological target: Muscarinic acetylcholine receptor M4 (Homo sapiens) (UniProt P08173); assay: M4-linked GIRK flux change, two-sided – cell-based, HEK293 M4/GIRK, thallium flux, BTC-AM, M4 allosteric agonist project, primary screen (AID 625;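 active means fluorescence slope after compound addition differing from the mean of all tested samples at 99.7% confidence, mostly higher but some lower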;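 further: thallium influx through GIRK channels coupled to M4 in HEK293 cells with BTC-AM dye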); conditions: at 10 µM, actives lie on both sides
# Muscarinic acetylcholine receptor M4 (Homo sapiens), sequence (P08173 whole entry, looked up): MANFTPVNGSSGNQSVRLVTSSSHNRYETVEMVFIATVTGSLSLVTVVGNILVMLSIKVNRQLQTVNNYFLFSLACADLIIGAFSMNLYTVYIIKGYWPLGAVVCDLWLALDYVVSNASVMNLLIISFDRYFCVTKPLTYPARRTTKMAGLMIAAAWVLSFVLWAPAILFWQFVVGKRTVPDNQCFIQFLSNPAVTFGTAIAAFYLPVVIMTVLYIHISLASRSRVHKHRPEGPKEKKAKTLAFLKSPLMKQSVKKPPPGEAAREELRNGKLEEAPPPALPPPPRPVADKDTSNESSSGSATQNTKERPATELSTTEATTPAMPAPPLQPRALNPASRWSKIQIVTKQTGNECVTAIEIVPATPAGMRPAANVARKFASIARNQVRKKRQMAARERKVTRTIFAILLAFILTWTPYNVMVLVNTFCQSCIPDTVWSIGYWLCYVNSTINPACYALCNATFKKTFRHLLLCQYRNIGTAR
# Method in brief: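 Material: M4/GIRK1/GIRK2 stable HEK293 cell line. Medium: pH 7.3 thallium assay buffer. Dosing: single compound concentration, 10 µM final. Schedule: 1 h dye loading, 2 min kinetic read. Measured by: kinetic fluorescence with BTC-AM dye. Read-out: post-addition slope, 15–24 s, of baseline-normalized fluorescence. Benchmarks: carbachol and DMSO controls.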
# [8] = inhibitors of larval lipid processing in zebrafish, primary screen, whole organism, PED6 fluorescence, gall bladder and intestine (AID 686;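 active means a full or partial loss of lipid-probe fluorescence in the fish gall bladder, intestine or both, judged by eye; inactive means no fluorescence loss, or compound toxic to the fish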;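 further: larvae 5 to 7 days old with five fish per well; signal comes from phospholipase A2 cleavage of quenched PED6 carried via bile; overnight exposure to compound and PED6 before scoring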); conditions: Zebrafish larvae PED6 lipid processing, fluorescence scoring; screened at 20 µM (by protocol)
# Method in brief: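 System: live zebrafish larvae aged 5-7 days, whole organism; measure: graded gall bladder and intestinal fluorescence inhibition per well; incubation: overnight exposure; reagent: ingested quenched lipid PED6 at 100 nM; signal: By-eye fluorescence microscopy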
# [9] = loss of swimming-algae plug formation – whole organism, Chlamydomonas reinhardtii, WT vs cilia-less mutant, absorbance, 96-well, primary screen (AID 463189); conditions: Chlamydomonas reinhardtii gravitaxis, OD600 absorbance, 2 days; at 10 µM; stronger effect = higher value;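 further: 0% = wild type cc124 cells in DMSO and 100% = ciliumless bld1 mutant cells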
# [10] = measured here: cell density z-score
# [11] = measured here: nuclear c-Myc green intensity z-score
# [12] = measured here: nuclear pErk red intensity z-score, stronger effect = higher value
Compound,cell count [1],inhibition [1],inhibition [2],nuclei count [2],"z-score [3, 10]","z-score [3, 11]","z-score [3, 12]",inhibition [4],fluorescence slope [5],NADPH fluorescence slope [6],fluorescence slope [7],outcome [8],inhibition [9]
CCCCCOc1ccccc1C(=O)NCC(=O)O,376,-5% (inactive),-55.5% (inactive),169%,0.663,-0.72,-0.603,-0.584% (inactive),-0.438 (inactive),-9.1e-05 (inactive),0.00543 (inactive),inactive,-2.86% (inactive)
CCSc1nnc(NC(=O)NCC(F)(F)F)s1,580,-4.9% (inactive),31.5% (inactive),96.4%,1.02,-0.999,-0.913,9.07% (inactive),-0.469 (inactive),-3.9e-05 (inactive),0.00649 (inactive),inactive,-11.4% (inactive)
C=CCN(C)CCCNC(=O)/C=N/O,585,-6.9% (inactive),22.6% (inactive),87%,1.68,-0.8,-0.822,31.4% (inactive),-0.504 (inactive),-8.8e-05 (inactive),0.00593 (inactive),inactive,-9.97% (inactive)
CCNC(=O)COn1c(SCC(=O)NCC)nc2ccccc2c1=O,763,2.9% (inactive),10% (inactive),174%,0.564,0.056,0.704,-4.7% (inactive),-0.443 (inactive),-4.1e-05 (inactive),0.00588 (inactive),inactive,-4.94% (inactive)
CCCn1nc(Oc2nc(SC)nc(N(C)C)n2)ccc1=O,340,-6.1% (inactive),-38% (inactive),91.9%,1.7,-0.0746,-1.32,16.1% (inactive),-0.491 (inactive),3.6e-05 (inactive),0.00516 (inactive),inactive,-11.7% (inactive)
COc1ccc(C2=CC(c3ccc(C)cc3)n3nnnc3N2)cc1 (stereo not given),524,-9.2% (inactive),29.9% (inactive),186%,-0.166,-0.102,0.752,-9.91% (inactive),-0.294 (inactive),-4.1e-05 (inactive),0.00566 (inactive),inactive,-5.34% (inactive)
COC(=O)CSc1nnc(C)c(=O)[nH]1,609,-15.3% (inactive),-317% (inactive),138%,0.155,1.52,-3.1,-7.86% (inactive),-0.484 (inactive),-7.4e-05 (inactive),0.00545 (inactive),inactive,-3.96% (inactive)
CCOC(=O)C(C)c1nc2ccccc2[nH]c1=O (stereo not given),579,-6.6% (inactive),-30.5% (inactive),164%,-0.098,0.564,0.462,1.9e-07% (inactive),-0.397 (inactive),-6.3e-05 (inactive),0.00575 (inactive),inactive,12.9% (inactive)
Cc1cc(=O)oc2cc(OCC(=O)NCc3cccnc3)ccc12,618,9% (inactive),-1.6% (inactive),105%,-0.419,-0.48,0.0246,-3.95% (inactive),-0.428 (inactive),-5e-05 (inactive),0.00447 (inactive),inactive,-0.087% (inactive)
CC1(C(=O)CSc2ncn[nH]2)CCC(=O)O1 (stereo not given),643,19.2% (inactive),21.4% (inactive),93.2%,-1.6,1.61,0.596,7.21% (inactive),-0.544 (inactive),-5.7e-05 (inactive),0.00624 (inactive),inactive,29.1% (inactive)
COc1ccc(CC(=O)n2c(CC#N)nc3ccccc32)cc1OC,598,-10.9% (inactive),-32.4% (inactive),112%,-0.393,-2.03,0.813,-0.233% (inactive),-0.465 (inactive),-3.6e-05 (inactive),0.00563 (inactive),inactive,9.22% (inactive)
Cc1cc(C)n(CC(=O)c2ccccc2)c(=O)c1C#N,470,-3.8% (inactive),-112% (inactive),157%,-1.09,0.551,0.941,-3.95% (inactive),-0.432 (inactive),-4.1e-05 (inactive),0.0047 (inactive),inactive,-1.97% (inactive)
Cc1ccc(N2CC(C(=O)Nc3ccc(N(C)C)cc3)CC2=O)cc1C (stereo not given),477,-7.1% (inactive),-76.8% (inactive),107%,-1.37,0.307,1.15,-1.98% (inactive),-0.411 (inactive),-9.5e-07 (inactive),0.00461 (inactive),inactive,-1.65% (inactive)
COC(=O)c1sc2nc(N3CCCCC3)c3c(c2c1N)CC(C)(C)N(C)C3,365,-3.8% (inactive),-114% (inactive),173%,-0.314,1.33,0.691,3.42% (inactive),-0.155 (active),8.1e-06 (inactive),0.00431 (inactive),inactive,7.69% (inactive)
CCCc1cc(Nc2c(C)n(C)n(-c3ccccc3)c2=O)n2c(nc3ccccc32)c1C#N,336,-3.4% (inactive),-170% (inactive),134%,-1.08,0.689,-0.99,-6.59% (inactive),-0.48 (inactive),-2.2e-05 (inactive),0.00467 (inactive),inactive,0.457% (inactive)
COc1ccc2c(c1)c(C(=O)CN1CCOCC1)c(C)n2C,628,0.5% (inactive),57.3% (inactive),85.8%,-0.409,-0.95,1.79,17.8% (inactive),-0.48 (inactive),-5.6e-05 (inactive),0.00679 (inactive),active; weak signal in gallbladder and intestine,27.4% (inactive)
Nc1nc2n(n1)C(c1ccc(F)cc1)CC(c1ccc(F)cc1)N2 (stereo not given),346,-13.8% (inactive),-43.3% (inactive),97%,-0.282,0.742,-0.273,5.65% (inactive),-0.457 (inactive),-5.2e-05 (inactive),0.00499 (inactive),inactive,19.7% (inactive)
CCOC(=O)c1c(CN2CCN(CCO)CC2)n(C)c2cc(Br)c(OC)cc12,380,-7.5% (inactive),-1.9% (inactive),103%,-0.09,0.157,0.909,-2.29% (inactive),-0.4 (inactive),5.8e-06 (inactive),0.00459 (inactive),inactive,26.8% (inactive)
COc1ccc(OC)c(C2/C(=C(\O)c3ccc(OC)c(Cl)c3)C(=O)C(=O)N2CCN(C)C)c1 (stereo not given),680,-6.8% (inactive),-97.8% (inactive),173%,-0.468,-0.414,-1.65,-2.91% (inactive),-0.449 (inactive),-3.7e-05 (inactive),0.00525 (inactive),inactive,14% (inactive)
CCOc1ccc(C2=Nn3c(nnc3-c3ccccc3OC)SC2)cc1,409,35.7% (active),-453% (inactive),82.2%,-1.24,0.121,-0.702,4.25% (inactive),-0.472 (inactive),-1.9e-05 (inactive),0.00485 (inactive),inactive,-11.5% (inactive)
COC(=O)NC(Nc1sc2c(c1C(N)=O)CCCC2)(C(=O)OC)C(F)(F)F (stereo not given),713,11.7% (inactive),-59.3% (inactive),147%,0.143,-0.0847,-0.638,-11.4% (inactive),-0.431 (inactive),-7.5e-05 (inactive),0.00518 (inactive),inactive,-3.75% (inactive)
FC(F)(F)c1cccc(N2CCc3cn[nH]c32)c1,690,2.2% (inactive),-30.9% (inactive),178%,0.755,0.954,0.248,15.9% (inactive),-0.48 (inactive),-6.5e-05 (inactive),0.00449 (inactive),inactive,-4.32% (inactive)
CCSc1nnc(NC(=O)NC(CC)(C(F)(F)F)C(F)(F)F)s1,704,0.5% (inactive),-56.3% (inactive),140%,-0.466,-0.955,-0.238,9.07% (inactive),-0.431 (inactive),-5e-05 (inactive),0.00857 (inactive),inactive,22.7% (inactive)
C=C(C)CSc1nnc2n(C)c(=O)c3c4c(sc3n12)CCC4,334,8.5% (inactive),-1.8% (inactive),118%,1.02,-0.186,-0.897,15.4% (inactive),-0.438 (inactive),-0.000119 (inactive),0.00483 (inactive),inactive,41.8% (inactive)
CCO/C(C)=N/n1c2nc3ccccc3nc2c2c(=O)n(Cc3ccccc3Cl)c(C)nc21,649,-3.5% (inactive),-201% (inactive),159%,-0.0584,-0.543,-0.0329,9.37% (inactive),-0.455 (inactive),-3.5e-05 (inactive),0.00359 (inactive),inactive,12.7% (inactive)
